Consider 24 compounds from ChEMBL document CHEMBL1152534, “Synthesis of oxalamide and triazine derivatives as a novel class of hybrid 4-aminoquinoline with potent antiplasmodial activity” (Bioorg Med Chem, 2009).

Experiment [1] deals with Plasmodium yoelii. The experiment can be described thus: Antiplasmodial activity against Plasmodium yoelii infected in Swiss mice (Mus musculus) erythrocytes assessed as inhibition of beta-hematin formation after 16 hrs by fluorescence assay. Conditions: in the assay text read “absorbance measurement at 400 nm” for “fluorescence assay”; call rule not given here. The class given is functional, organism-based. An outline of the steps:
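Plasma came from P. yoelii-infected mouse blood at about 50% parasitemia, collected in citrate and centrifuged. The mix held 100 mM sodium acetate pH 5.1, 50 µL plasma and 100 µM hemin substrate in 1.0 mL, run in triplicate at 37 °C for 16 h with shaking. The pellet was dissolved in Tris-HCl pH 7.4 with 2.5% SDS. Absorbance at 400 nm; IC50 by non-linear regression.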

In experiment [2] the test system is Plasmodium yoelii. The experiment is described as follows: Antimalarial activity against chloroquine-resistant Plasmodium yoelii N67 infected in Swiss mice (Mus musculus) assessed as inhibition of parasitaemia at 50 mg/kg, intraperitoneally administered daily for 4 days measured on day 4 post-infection. The class given is functional. In a few lines: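 Swiss mice were inoculated with 1 × 10⁶ P. yoelii N-67 parasitized RBC on day 0. Groups of five received compound as an aqueous suspension with a few drops of Tween 80, at 50 mg/kg/day intraperitoneally once daily from day 0 to 3. Parasitaemia was read from thin smears on day 4, with group-mean percent suppression against untreated controls.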

Experiment [3] can be described thus: Selectivity index, ratio of CC50 for african green monkey (Cercopithecus aethiops) Vero cells to IC50 for chloroquine-sensitive Plasmodium falciparum 3D7. It is filed as functional. In a few lines:
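SI is Vero CC50 divided by the antiplasmodial IC50. For CC50, Vero (C-1008) cells at 1 × 10⁴ cells/well were exposed to varying compound concentrations for 72 h with an MTT read-out. CC50 is the concentration killing 50% of cells.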

The test system of a further experiment is Plasmodium falciparum. The experiment can be described thus: Antimalarial activity against chloroquine-sensitive Plasmodium falciparum 3D7 […] after 72 hrs by twofold serial dilution method. It is filed as functional, organism-based. An outline of the steps:
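P. falciparum 3D7 erythrocyte culture, 2.5% cell suspension at 0.5% parasitaemia. Compounds were twofold serially diluted from 500 ng/mL (seven concentrations) in duplicate wells and incubated 72 h. Lysis buffer with SYBR Green I (Tris pH 7.5, EDTA, saponin, Triton X-100) was added, followed by 1 h at room temperature and a fluorescence read. IC50 from non-linear regression dose–response curves.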

The mark [4] stands for this setting: Plasmodium falciparum, 3D7, Vero, 72 h, read-out: IC50.

≈ marks a conversion by molar mass, not a printed value.

In general, IC50 refers to the concentration needed to halve the response being measured. As to `CN1CCN(c2nc(NCCNc3ccnc4cc(Cl)ccc34)nc(N3CCCCC3)n2)CC1`, the half-maximal inhibitory concentration (IC50) was determined as 9.1 µg/mL (≈ 18.9 µM) with Plasmodium yoelii [1] (Plasmodium yoelii, 16 h) and 0.00788 µg/mL (≈ 0.0163 µM) in the experiment with Plasmodium falciparum (setting [4]). Besides, the Activity result with Plasmodium yoelii [2] was “Toxic”. The “Ratio CC50/IC50” value in experiment [3] turned out to be 958.12.
In the case of `O=C(C(=O)N1CCN(CCNc2ccnc3cc(Cl)ccc23)CC1)c1c[nH]c2ccccc12`, in the experiment with Plasmodium falciparum (vero), the IC50 entry is “Not Active”.
Regarding `CN(C)CCNc1nc(NCCCNc2ccnc3cc(Cl)ccc23)nc(N2CCOCC2)n1`, the IC50 with Plasmodium yoelii [1] (Plasmodium yoelii, 16 h) was 7.94 µg/mL (≈ 16.3 µM); in the experiment with Plasmodium falciparum (setting [4]) it was 0.164 µg/mL (≈ 0.337 µM). For the same compound, the “Ratio CC50/IC50” value in experiment [3] is given as 219.77.
With `CN(C)CCNC(=O)C(=O)N1CCN(c2ccnc3cc(Cl)ccc23)CC1`, the IC50 result with Plasmodium falciparum (vero) is “Not Active”.
The same measure, in the same setting: under `Cn1cc(C(=O)C(=O)N2CCN(c3ccnc4cc(Cl)ccc34)CC2)c2ccccc21` stands “Not Active”.
For the compound `Cc1ccc(S(=O)(=O)n2cc(C(=O)C(=O)N3CCN(c4ccnc5cc(Cl)ccc45)CC3)c3ccccc32)cc1`, the IC50 result in the experiment on Plasmodium falciparum (vero) is reported as “Not Active”.
On the same count and under the same terms, for `Clc1ccc2c(NCCNc3nc(NCCN4CCOCC4)nc(N4CCCCC4)n3)ccnc2c1` the value was “Not Active”.
In the case of `Clc1ccc2c(NCCCNc3nc(NCCCN4CCOCC4)nc(N4CCCCC4)n3)ccnc2c1`, the IC50 in the experiment with Plasmodium yoelii [1] (Plasmodium yoelii, 16 h) was determined as 7.54 µg/mL (≈ 14 µM); in the experiment on Plasmodium falciparum (setting [4]) it was 0.00523 µg/mL (≈ 0.00968 µM). In the experiment on Plasmodium yoelii [2], the Activity entry was “Toxic”. Besides, in experiment [3], the “Ratio CC50/IC50” value is 860.41.
For `O=C(NCCCN1CCOCC1)C(=O)N1CCN(CCNc2ccnc3cc(Cl)ccc23)CC1`, the figures for the IC50 result in the experiment on Plasmodium yoelii [1] and with Plasmodium falciparum (setting [4]) were “Not Active” and 0.0408 µg/mL (≈ 0.0835 µM), respectively. Moreover, the “Ratio CC50/IC50” value in experiment [3] turned out to be 1221.84.
Regarding `Clc1ccc2c(NCCCNc3nc(NCCN4CCOCC4)nc(N4CCCCC4)n3)ccnc2c1`, the IC50 result in the experiment on Plasmodium falciparum (vero) is on record as “Not Active”.
In the case of `CCN(CC)CCNc1nc(NCCNc2ccnc3cc(Cl)ccc23)nc(N2CCCCC2)n1`, the IC50 with Plasmodium yoelii [1] (Plasmodium yoelii, 16 h) was 10.2 µg/mL (≈ 20.4 µM); in the experiment with Plasmodium falciparum (setting [4]) it was 0.0147 µg/mL (≈ 0.0295 µM). Moreover, the “Ratio CC50/IC50” value in experiment [3] turned out to be 223.13.
Regarding `CCN(CC)CCNC(=O)C(=O)N1CCN(CCNc2ccnc3cc(Cl)ccc23)CC1`, the results for the IC50 result in the experiment with Plasmodium yoelii [1] and with Plasmodium falciparum (setting [4]) were “Not Active” and 0.0798 µg/mL (≈ 0.173 µM), respectively. Also, the “Ratio CC50/IC50” value in experiment [3] amounted to 194.
Consider `Clc1ccc2c(NCCNc3nc(NCCCN4CCOCC4)nc(N4CCOCC4)n3)ccnc2c1`, for which the IC50 with Plasmodium yoelii [1] (Plasmodium yoelii, 16 h) came to 8.58 µg/mL (≈ 16.2 µM); with Plasmodium falciparum (setting [4]), 0.0222 µg/mL (≈ 0.042 µM). In experiment [3], the “Ratio CC50/IC50” value was determined as 2405.86.
Take `Clc1ccc2c(NCCCNc3nc(NCCCN4CCOCC4)nc(N4CCOCC4)n3)ccnc2c1`: the IC50 is 8.6 µg/mL (≈ 15.9 µM) in the experiment on Plasmodium yoelii [1] (Plasmodium yoelii, 16 h) and 0.0521 µg/mL (≈ 0.096 µM) in the experiment on Plasmodium falciparum (setting [4]). For the same compound, the “Ratio CC50/IC50” value in experiment [3] was found to be 706.15.
Take `CN1CCN(c2nc(NCCNc3ccnc4cc(Cl)ccc34)nc(N3CCOCC3)n2)CC1`: the IC50 in the experiment with Plasmodium yoelii [1] (Plasmodium yoelii, 16 h) turned out to be 6.19 µg/mL (≈ 12.8 µM); with Plasmodium falciparum (setting [4]), 0.01 µg/mL (≈ 0.0207 µM). The Activity result in the experiment with Plasmodium yoelii [2] is “Toxic”. Also, the “Ratio CC50/IC50” value in experiment [3] stood at 4692.08.
In the case of `CCCCNC(=O)C(=O)NCCNc1ccnc2cc(Cl)ccc12`, the IC50 came to 6.76 µg/mL (≈ 19.4 µM) in the experiment on Plasmodium yoelii [1] (Plasmodium yoelii, 16 h) and 0.233 µg/mL (≈ 0.668 µM) with Plasmodium falciparum (setting [4]). Also, in experiment [3], the “Ratio CC50/IC50” value was 18.88.
On to `CCCCNC(=O)C(=O)N1CCN(c2ccnc3cc(Cl)ccc23)CC1`, for which the IC50 entry in the experiment with Plasmodium falciparum (vero) was “Not Active”.
As to `CCN(CC)CCNC(=O)C(=O)N1CCN(c2ccnc3cc(Cl)ccc23)CC1`, the IC50 in the experiment with Plasmodium yoelii [1] (Plasmodium yoelii, 16 h) was under 20 µg/mL; with Plasmodium falciparum (setting [4]), 0.042 µg/mL (≈ 0.1 µM). In experiment [3], the “Ratio CC50/IC50” value is 1183.41.
In the case of `CCN(CC)CCNc1nc(NCCCNc2ccnc3cc(Cl)ccc23)nc(N2CCCCC2)n1`, the IC50 came to 7.45 µg/mL (≈ 14.5 µM) in the experiment on Plasmodium yoelii [1] (Plasmodium yoelii, 16 h) and 0.00897 µg/mL (≈ 0.0175 µM) in the experiment on Plasmodium falciparum (setting [4]). The “Ratio CC50/IC50” value in experiment [3] came to 1011.15.
For `Clc1ccc2c(NCCNc3nc(NCCN4CCOCC4)nc(N4CCOCC4)n3)ccnc2c1` the same measures were 17.2 µg/mL (≈ 33.4 µM), 0.0482 µg/mL (≈ 0.0937 µM) and 1176.4.
As a reminder, the inhibition in vivo is the percentage by which the read-out fell short of the control. Regarding `O=C(NCCCNc1ccnc2cc(Cl)ccc12)C(=O)NCCCN1CCOCC1`, the IC50 with Plasmodium yoelii [1] (Plasmodium yoelii, 16 h) was 8.74 µg/mL (≈ 20.1 µM); with Plasmodium falciparum (setting [4]) it was 0.0254 µg/mL (≈ 0.0586 µM). The inhibition in vivo at 50 mg/kg in the experiment on Plasmodium yoelii [2] (N67, ip, 96 h, route intraperitoneal) was 21.4%. In addition, in experiment [3], the “Ratio CC50/IC50” value stood at 1625.52.
Turning to `O=C(NCCCNc1ccnc2cc(Cl)ccc12)C(=O)NCCN1CCOCC1`, the 50% inhibitory concentration (IC50) in the experiment with Plasmodium yoelii [1] (Plasmodium yoelii, 16 h) stood at 10.7 µg/mL (≈ 25.4 µM); in the experiment with Plasmodium falciparum (setting [4]), 0.0822 µg/mL (≈ 0.196 µM). Besides, in experiment [3], the “Ratio CC50/IC50” value was 191.82.
Taken in the same sequence, the figures for `O=C(NCCNc1ccnc2cc(Cl)ccc12)C(=O)NCCN1CCOCC1` were 6.87 µg/mL (≈ 16.9 µM), 0.0908 µg/mL (≈ 0.224 µM) and 567.43.
As to `O=C(C(=O)N1CCN(c2ccnc3cc(Cl)ccc23)CC1)c1c[nH]c2ccccc12`, the IC50 result in the experiment on Plasmodium falciparum (vero) is on record as “Not Active”.
